Ecoli WT expand: blocks growth of wild type E. coli BW25113. OD600 absorbance. AID 710. growth inhibition, % at 100 µM. actives 0.15% (n = 98,000);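 active = growth inhibition above about 50% at one test dose, limit read from the data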;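 also: growth measured after 20 h incubation at 37 °C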
PostGolgi yeast: growth inhibition of a yeast mutant, post-Golgi transport screen; post-Golgi transport phenotypic cell assay; inhibition, % at 10 µM; actives 0.9% (n = 98,000); AID 739;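 also: yeast cells grown in 1536-well plates; yeast grown about 18 h at 30C before absorbance read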
PostGolgi ctrl: growth of the yeast control strain, post-Golgi counter-screen; efflux-deficient yeast background strain, growth absorbance A615, 16 h; inhibition, % at 10 µM; actives 5% (n = 98,000)
Calb biofilm kill: kills Candida albicans biofilms; C. albicans biofilm + clotrimazole, Alamar Blue; inhibition, % at 6 µM; actives 0.14% (n = 85,000); AID 834;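 active = inhibition above 20%; inactive = inhibition below 20%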;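 also: preformed 24 hr biofilms exposed to compound for 48 hr; 0% = biofilm without compound and 100% = blank killed by clotrimazole plus chlorhexidine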
Ecoli tolC: blocks growth of E. coli BW25113 tolC mutant | OD615 | AID 573 | growth inhibition, % at 10 µM (by protocol) | actives 2.2% (n = 65,000);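 active = growth inhibition at or above a cutoff equal to the mean over every tested compound plus 3 SD, cut at about 60% in these data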;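 also: growth measured after 20 h incubation at 37 °C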
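Doses: one dose of 10 µM final / Material: E. coli BW25113 ΔtolC::kan, tolC deletion mutant strain / Buffer or medium: LB with kanamycin 50 µg/mL / Evaluation: percent growth inhibition / Detection: optical density read at 615 nm / Incubation: 37 °C, 20 h exposure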
Pyk2 oligo antag: Pyk2 (human) oligomerization antagonism; Q14289; Q293 cells, Pyk2 FERM NanoBiT luminescence; active compounds read low; z-score (the deposit names both 25 µM and 10 µM); actives 0.83% (n = 99,000);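 active = Z-score of -3 or lower, scaled per plate to the spread of control and sample wells; inactive = z-score above -3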;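 also: negative z-score means lost luminescence so less FERM oligomerization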
Target sequence (Q14289 whole entry, looked up): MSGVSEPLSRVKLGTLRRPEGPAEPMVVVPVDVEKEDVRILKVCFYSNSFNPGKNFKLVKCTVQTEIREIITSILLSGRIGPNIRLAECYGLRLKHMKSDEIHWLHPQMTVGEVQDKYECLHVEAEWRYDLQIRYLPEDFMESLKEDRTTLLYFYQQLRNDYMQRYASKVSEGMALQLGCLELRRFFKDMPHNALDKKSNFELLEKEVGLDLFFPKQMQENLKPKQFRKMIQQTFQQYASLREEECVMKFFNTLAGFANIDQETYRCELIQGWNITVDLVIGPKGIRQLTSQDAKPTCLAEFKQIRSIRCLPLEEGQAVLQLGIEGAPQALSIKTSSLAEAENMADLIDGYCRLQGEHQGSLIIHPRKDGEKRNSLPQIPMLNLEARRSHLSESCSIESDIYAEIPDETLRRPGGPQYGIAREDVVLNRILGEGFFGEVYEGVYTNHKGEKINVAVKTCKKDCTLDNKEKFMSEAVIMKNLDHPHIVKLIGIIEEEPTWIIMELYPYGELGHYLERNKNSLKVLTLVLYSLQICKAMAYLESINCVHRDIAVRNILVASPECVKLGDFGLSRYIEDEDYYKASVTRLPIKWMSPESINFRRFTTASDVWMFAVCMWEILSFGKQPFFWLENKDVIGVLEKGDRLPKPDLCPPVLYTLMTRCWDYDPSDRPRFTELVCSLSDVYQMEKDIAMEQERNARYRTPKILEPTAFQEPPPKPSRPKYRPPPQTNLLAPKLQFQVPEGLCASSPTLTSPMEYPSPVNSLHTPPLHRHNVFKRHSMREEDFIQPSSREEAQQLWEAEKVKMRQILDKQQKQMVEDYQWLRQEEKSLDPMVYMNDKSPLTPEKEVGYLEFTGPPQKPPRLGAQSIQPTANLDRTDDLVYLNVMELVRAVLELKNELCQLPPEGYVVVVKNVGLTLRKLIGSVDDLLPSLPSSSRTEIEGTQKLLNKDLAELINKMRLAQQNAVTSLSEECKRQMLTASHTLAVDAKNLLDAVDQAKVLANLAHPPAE
An asterisk follows results filed as active; / = no result given. Rows were chosen to be rich in hits. Some 6.5% of all compounds tested hit in one or more screens of this group. Rule as the data show it, unless noted: active = inhibition above about 30%; inactive = the rest.

SMILES	Ecoli WT expand	PostGolgi yeast	PostGolgi ctrl	Calb biofilm kill	Ecoli tolC	Pyk2 oligo antag
Cc1cc(C)n(-c2nc3ccccc3n3nnnc23)n1	-2.0	4.7	33.7*	2.6	-8.9	1.21
CCS(=O)(=O)N1CCN(C(=O)c2cc(OC)cc(OC)c2)CC1	-4.0	2.0	31.3*	3.8	8.1	0.02
CC1Oc2ccccc2N(Cc2ccccc2Cl)C1=O (stereo not drawn)	-9.0	4.2	21.5	5.4	60.8*	-1.21
Cc1ccc(-c2ccc(CCC(=O)O)n2Cc2ccco2)cc1	5.0	-1.9	12.5	7.0	18.4	0.4
CCN(CC)c1nc(N)c2c(N)n(-c3ccccc3C)c(=S)c(C#N)c2c1C#N	0.0	-3.0	2.1	7.0	-4.6	-3.73*
Brc1cc(Br)c2nc(-c3ccc(N4CCOCC4)cc3)ccc2c1	-9.0	3.0	36.5*	/	/	0.24
c1ccc(-c2ccc(Oc3cc(N4CCOCC4)nc(-c4ccccc4)n3)cc2)cc1	-13.0	-1.1	2.1	/	/	0.04
CCN(c1cccc(C)c1)S(=O)(=O)c1ccc2c3c(cccc13)C(=O)N2	/	/	/	3.2	/	-3.13*
COc1cccc(Nc2nc3ccccc3n3cnnc23)c1	3.0	-7.4	33.3*	8.8	/	/
COc1ccc(-c2nnc(NC(=O)c3ccc(F)cc3)o2)cc1	51.0*	17.7	3.6	-1.9	/	/
CN(C)S(=O)(=O)c1ccc(S(=O)(=O)NC2CCOC(C)(C)C2)cc1 (stereo not drawn)	/	/	/	-4.1	/	0.02
CCCCn1c(=O)[nH]c(=O)c2c1nc(COC(=O)c1c(C)noc1C)n2CCC	-8.0	5.7	5.6	5.4	3.6	-1.07
CCCCCCCCCCn1c2c(c(=N)c3c1CCC3)CCC2	100.0*	11.2	97.4*	1.1	/	-1.31
Cc1ccccc1-c1nnc2c3ccccc3c(C)nn12	/	/	/	-0.8	/	0.2
O=C(O)CN(CC(=O)O)CC(=O)O	/	/	/	5.9	/	/
O=C(NC12CC3CC(CC(C3)C1)C2)N1CCN(c2nc(-c3ccccc3)cs2)CC1	-5.0	1.6	42.3*	9.9	/	-0.29
COc1ccc(NS(=O)(=O)c2ccc(OC)c(OC)c2)cc1OC	-5.0	2.2	7.3	6.6	-9.3	0.68
CCCCCOC(=O)c1[nH]c2c(c1C)C(=O)C(C(=O)OC)C(C)C2 (stereo not drawn)	-11.0	-2.2	15.2	5.8	74.7*	-1.26
COc1ccccc1N1CCN(C(=O)c2cc(-c3ccco3)on2)CC1	-2.0	-11.6	12.0	2.2	6.6	/
CC(=O)C1=C(O)C(=O)N(Cc2cccnc2)C1c1ccc(Cl)cc1Cl (stereo not drawn)	/	/	/	3.5	-10.3	0.36
C=CCNC(=O)c1ccc2nc(-c3ccccc3)c(-c3ccccc3)nc2c1	-3.0	8.3	35.9*	/	/	-1.09
CCOC(=O)CCSc1nc2c(c(C(F)(F)F)c1C#N)CCC2	0.0	-5.3	11.1	4.3	66.0*	-0.05
Cc1ccc(C2CC(C(F)(F)F)n3nc(C(=O)NCc4c(C)nn(C)c4C)c(Cl)c3N2)cc1 (stereo not drawn)	6.0	-2.0	6.1	/	45.4	-3.47*
COc1ccc(C(CC(=O)O)NC(=O)Cc2ccccc2)cc1OC (stereo not drawn)	/	/	/	-1.9	/	/
O=C1NC(=O)C2(COC3(CCCC3)OC2)S1	-23.0	3.8	35.1*	-1.0	-28.2	-0.42
SMILES	Ecoli WT expand	PostGolgi yeast	PostGolgi ctrl	Calb biofilm kill	Ecoli tolC	Pyk2 oligo antag
CC(C)N=c1scc(-c2ccco2)n1/N=C/c1ccc(O)c(O)c1	12.0	2.9	55.5*	7.0	/	0.07
COc1ccc(C(c2nnnn2Cc2ccccc2)N2CCN(c3ccccc3)CC2)cc1 (stereo not drawn)	/	/	/	6.4	25.0	-3.82*
Cc1sc2nc(SCc3nnc(-c4cccs4)o3)n(C3CCCC3)c(=O)c2c1C	-14.0	25.8	30.3*	9.5	14.2	-0.51
CCOC(=O)c1cnc2ccc(C)cc2c1Nc1ccc(N2CCOCC2)cc1	5.0	11.1	15.9	/	/	-3.05*
Cc1cc(C(=O)OCC(=O)Nc2cc(C(F)(F)F)ccc2N2CCOCC2)c(C)o1	3.0	12.6	10.1	6.5	12.8	-1.02
O=C(c1ccco1)N1CCN(c2ncnc3c(-c4ccccc4)nsc23)CC1	-16.0	-7.6	23.1	5.4	31.0	0.69
CCN1C(=O)c2cccc3c(S(=O)(=O)Nc4ccccn4)ccc1c23	1.0	13.8	11.5	0.5	15.5	0.64
O=C(O)c1ccc(COc2ccc(/C=N/NC(=O)c3cccs3)cc2)cc1	-4.0	-1.2	10.1	/	/	0.52
Cc1nc(NC(=O)c2ccccc2)sc1-c1csc(Nc2ccc(Cl)cc2)n1	-24.0	-7.4	19.3	/	/	/
O=C(Nc1nnc(-c2ccc3c(c2)CCCC3)o1)c1ccc(Cl)cc1Cl	1.0	84.6*	29.8	6.1	/	/
Cc1cc(N2CCN(C(=O)c3ccco3)CC2)n2nc(-c3cccc(Cl)c3)cc2n1	-13.0	7.3	51.6*	6.2	8.6	-0.49
COC(=O)c1sc(S(=O)(=O)N2CCCCC2C(=O)O)c(C(=O)OC)c1C (stereo not drawn)	-3.0	19.9	3.2	/	/	-0.52
CC(=O)N(/N=C1\Sc2ccccc2C1=O)c1ccccc1	-13.0	2.1	5.0	/	/	-1.56
O=C(NC(CSCc1ccccc1)C(=O)N/N=C/c1ccc(O)cc1O)c1ccc([N+](=O)[O-])cc1 (stereo not drawn)	12.0	7.3	-0.1	8.3	/	-1.59
CN(C)c1cccc2c(S(=O)(=O)Nc3ccccn3)cccc12	4.0	-23.6	35.9*	3.9	-6.7	-0.22
CCS(=O)(=O)C(=C1Nc2ccccc2N1)S(=O)(=O)CC	/	/	/	6.9	/	0.47
COc1cc(CC(=O)NNC(=O)c2cc(C)oc2C)cc(OC)c1OC	/	/	/	/	/	0.17
COc1ccc(C(c2nnnn2Cc2cccs2)N2CCN(c3ccccc3F)CC2)cc1 (stereo not drawn)	-22.0	-1.7	17.9	4.0	12.7	-3.87*
CCCCC(c1nnnn1CCOC)N1CCN(Cc2ccccc2)CC1 (stereo not drawn)	/	/	/	5.1	/	-0.17
CCCCn1nnnc1SCC(=O)N1CCCC1	2.0	-1.6	1.9	8.8	/	-0.21
COc1ccc(-c2cc(C(F)(F)F)nc(NC3CCCC3)n2)cc1OC	-5.0	0.3	34.2*	3.7	19.5	-0.5
Cc1cc(Cn2ccnc2)c(C)cc1Cn1ccnc1	4.0	-4.6	-0.4	1.7	12.6	1.21
O=C(NCCCNC(=O)c1ccccn1)c1ccccn1	0.0	-11.0	34.6*	4.6	1.9	2.04
CCOc1ccc(-c2noc(CCC(=O)NC)n2)cc1OCC	-4.0	1.0	-7.0	10.2	-9.9	0.75
CN1/C(=C/C(=O)C2CCC2)Sc2ccccc21	16.0	21.0	-2.1	2.5	1.4	0.32
Cc1sc(-c2ccncc2)nc1OC(=O)c1cc(Cl)cc(Cl)c1	-1.0	-3.4	32.2*	2.8	/	1.35
Fc1cccc(Cl)c1CSc1nnc(COc2cccc3cccnc23)o1	-17.0	4.0	61.9*	4.5	57.3	0.53
CC1C/C(=N/N2C(=O)CSC2=S)CC(C)(C)C1 (stereo not drawn)	20.0	6.1	-6.4	/	/	-0.15
CCOC(=O)c1sc2nc(NC(=O)c3cccs3)sc2c1C	/	/	/	/	7.5	/
Clc1ccc(Br)cc1-c1nc(-c2ccncc2)no1	-2.0	4.9	2.8	0.0	-3.0	0.01
